Measurements published in publication PMC12569033 (Nature Communications, 2025).
“Also recorded” adds a separate entry of the source. Blank lines part the entries; values can stand above or below the molecule they belong to.

What was measured:
dmIR wild-type (WT) = test: Cell-based dmIR activation; set-up: species or system Drosophila melanogaster; conditions: 10 min; for dmIR autophosphorylation, in words / Efficacy (signal in amplitude) relative to DILP5: dose response Fig. 1a; for Efficacy (signal in amplitude) relative to DILP5: of the efficacy/maximum of DILP5; for dmIR WT autophosphorylation on stimulation, in words: 100 nM, Fig. 2f, g
[1] = molecular target: near-full-length dmIR (residues 1–50, 151–1675, D1519N) (Drosophila melanogaster) (UniProt P09208); test: cryo-EM structure
dmIR R657A = test: dmIR autophosphorylation assay, R657A mutant; format: cell-based, Drosophila melanogaster; conditions: 100 nM DILP5, 10 min
Outline: (§1)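 Full-length wDah dmIR with a C-terminal MYC tag, mutated by site-directed mutagenesis, was transiently transfected into 293FT cells. After 1 day, cells were serum-starved for 16–18 h, then exposed to 100 nM synthetic DILP for 10 min. Lysates were immunoblotted for pY1548/1549 and Myc, and pY signal was normalized to total dmIR relative to WT receiving the same treatment. Independent experiments were analysed by two-way ANOVA with Dunnett's test, mean ± sem.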

dmIR V889R = test: dmIR autophosphorylation assay, V889R mutant; format: cell-based, Drosophila melanogaster; conditions: 100 nM DILP5, 10 min
Outline: as §1

dmIR Δ602–609 = test: dmIR autophosphorylation assay, Δ602–609 mutant; format: cell-based, Drosophila melanogaster; conditions: Δ602–609, 100 nM DILP5, 10 min
Outline: as §1

dmIR F1044A = test: dmIR autophosphorylation assay, F1044A mutant; format: cell-based, Drosophila melanogaster; conditions: 100 nM ligand, 10 min
Outline: (§2)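 Site-directed dmIR point mutants (C-terminal MYC tag) were transfected into 293FT cells alongside WT. After 1 day, cells were serum-starved 16–18 h, then treated 10 min with 100 nM DILP2 or DILP5. Lysates were blotted with anti-pY1150/1151 and anti-Myc. pY-dmIR was normalized to total dmIR and expressed relative to WT with the same ligand. Data are mean ± sem of ≥3 independent experiments, analysed by two-way ANOVA with Dunnett test versus WT.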

dmIR Q1040A = test: dmIR autophosphorylation assay, Q1040A mutant; format: cell-based, Drosophila melanogaster; conditions: 100 nM ligand, 10 min
Outline: as §2

dmIR R848A = test: dmIR autophosphorylation assay, R848A mutant; format: cell-based, Drosophila melanogaster; conditions: 100 nM ligand, 10 min
Outline: as §2

dmIR S820R = test: dmIR autophosphorylation assay, S820R mutant; format: cell-based, Drosophila melanogaster; conditions: 100 nM DILP5, 10 min
Outline: as §1

dmIR K1256A = test: dmIR autophosphorylation assay, K1256A mutant; format: cell-based, Drosophila melanogaster; conditions: 100 nM ligand, 10 min
Outline: as §1

Drosophila S2 cells = conditions: single peptide applied to cultured Drosophila S2 cells; cited from earlier work
[2] = system: glycogen phosphorylase; sterile 20-like kinase; tramtrack; conditions: cited from earlier work
dmIR D1251R = test: dmIR autophosphorylation assay, D1251R mutant; format: cell-based, Drosophila melanogaster; conditions: 100 nM ligand, 10 min
Outline: as §1

Molecule: Drosophila insulin-like peptide 1 [DILP1]
dmIR autophosphorylation, in words (Fig. 5f, g) (dmIR wild-type (WT); 1000 nM DILP1, 100 nM DILP5 or combination): lower levels of dmIR autophosphorylation compared to DILP5
dmIR autophosphorylation, in words (dmIR wild-type (WT); 293FT): lowest level of dmIR autophosphorylation; also recorded: lowest efficacy in activating dmIR
Efficacy (signal in amplitude) relative to DILP5 (dmIR wild-type (WT); 293FT): about 50%

stoichiometry N (DILP5 molecules per dmIR dimer) [1]: 3
Molecule: Drosophila insulin-like peptide 5 (DILP5) (ligand)

Effect of receptor mutation on ligand-induced activation, in words (dmIR F1044A): reduced receptor autophosphorylation
Effect of receptor mutation on ligand-induced activation, in words (dmIR Q1040A): reduced receptor autophosphorylation
Effect of receptor mutation on ligand-induced activation, in words (dmIR R848A): reduced receptor autophosphorylation
B1: Drosophila insulin-like peptide 5 (peptide, UniProt Q7KUD5 23-108, looked up)
Insulin-like peptide 5: ANSLRACGPALMDMLRVACPNGFNSMFAKRGTLGLFDYEDHLADLDSSESHHMNSLSSIRRDFRGVVDSCCRKSCSFSTLRAYCDS
Effect of receptor mutation on ligand-induced activation, in words (dmIR R657A): impaired DILP5-induced activation of dmIR
Effect of receptor mutation on ligand-induced activation, in words (dmIR V889R): modest but statistically significant reduction in dmIR phosphorylation
Effect of receptor mutation on ligand-induced activation, in words (dmIR Δ602–609): impaired DILP5-induced activation of dmIR
Effect of receptor mutation on ligand-induced activation, in words (dmIR S820R): modest but statistically significant reduction in dmIR phosphorylation
dmIR WT autophosphorylation on stimulation, in words (dmIR wild-type (WT); 293FT): significantly increased autophosphorylation of dmIR WT
Concentration at which saturation of dmIR autophosphorylation is observed (dmIR wild-type (WT); 293FT): 300 nM
dmIR autophosphorylation, in words (dmIR wild-type (WT); 293FT): increased dmIR autophosphorylation in a dose-dependent manner; also recorded: higher levels of dmIR autophosphorylation
Effect of receptor mutation on ligand-induced activation, in words (dmIR K1256A): defects in DILP5- or DILP2-dependent dmIR activation
Phosphorylation of Akt (pAkt), in words (Drosophila S2 cells): robust and sustained phosphorylation of Akt (pAkt)
Protein phosphorylation changes, in words [2]: increases the phosphorylation of sterile 20-like kinase and tramtrack
Effect of receptor mutation on ligand-induced activation, in words (dmIR D1251R): defects in DILP5- or DILP2-dependent dmIR activation

Effect of receptor mutation on ligand-induced activation, in words (dmIR F1044A): reduced receptor autophosphorylation
Effect of receptor mutation on ligand-induced activation, in words (dmIR Q1040A): reduced receptor autophosphorylation
Effect of receptor mutation on ligand-induced activation, in words (dmIR R848A): reduced receptor autophosphorylation
B2: Drosophila insulin-like peptide 2 (peptide, UniProt Q9VT51 27-137, looked up)
Insulin-like peptide 2: TLCSEKLNEVLSMVCEEYNPVIPHKRAMPGADSDLDALNPLQFVQEFEEEDNSISEPLRSALFPGSYLGGVLNSLAEVRRRTRQRQGIVERCCKKSCDMKALREYCSVVRN
dmIR WT autophosphorylation on stimulation, in words (dmIR wild-type (WT); 293FT): significantly increased autophosphorylation of dmIR WT
dmIR autophosphorylation, in words (dmIR wild-type (WT); 293FT): less effective than DILP5
Efficacy (signal in amplitude) relative to DILP5 (dmIR wild-type (WT); 293FT): approximately 75%
Effect of receptor mutation on ligand-induced activation, in words (dmIR K1256A): defects in DILP5- or DILP2-dependent dmIR activation
Phosphorylation of Akt (pAkt), in words (Drosophila S2 cells): only stimulates an early spike of pAkt
Protein phosphorylation changes, in words [2]: represses the phosphorylation of glycogen phosphorylase
Effect of receptor mutation on ligand-induced activation, in words (dmIR D1251R): defects in DILP5- or DILP2-dependent dmIR activation
